Experimental data taken from ChEMBL document CHEMBL4706770, “SD-91 as A Potent and Selective STAT3 Degrader Capable of Achieving Complete and Long-Lasting Tumor Regression” (ACS Med Chem Lett, 2021).

Assays:
[1] = molecular target: T1, Signal transducer and activator of transcription 1-alpha/beta (Homo sapiens, UniProt P42224); experiment: Binding affinity to human recombinant STAT1 assessed as dissociation constant incubated for 15 mins by biolayer interferometry
T1 sequence (P42224 whole entry): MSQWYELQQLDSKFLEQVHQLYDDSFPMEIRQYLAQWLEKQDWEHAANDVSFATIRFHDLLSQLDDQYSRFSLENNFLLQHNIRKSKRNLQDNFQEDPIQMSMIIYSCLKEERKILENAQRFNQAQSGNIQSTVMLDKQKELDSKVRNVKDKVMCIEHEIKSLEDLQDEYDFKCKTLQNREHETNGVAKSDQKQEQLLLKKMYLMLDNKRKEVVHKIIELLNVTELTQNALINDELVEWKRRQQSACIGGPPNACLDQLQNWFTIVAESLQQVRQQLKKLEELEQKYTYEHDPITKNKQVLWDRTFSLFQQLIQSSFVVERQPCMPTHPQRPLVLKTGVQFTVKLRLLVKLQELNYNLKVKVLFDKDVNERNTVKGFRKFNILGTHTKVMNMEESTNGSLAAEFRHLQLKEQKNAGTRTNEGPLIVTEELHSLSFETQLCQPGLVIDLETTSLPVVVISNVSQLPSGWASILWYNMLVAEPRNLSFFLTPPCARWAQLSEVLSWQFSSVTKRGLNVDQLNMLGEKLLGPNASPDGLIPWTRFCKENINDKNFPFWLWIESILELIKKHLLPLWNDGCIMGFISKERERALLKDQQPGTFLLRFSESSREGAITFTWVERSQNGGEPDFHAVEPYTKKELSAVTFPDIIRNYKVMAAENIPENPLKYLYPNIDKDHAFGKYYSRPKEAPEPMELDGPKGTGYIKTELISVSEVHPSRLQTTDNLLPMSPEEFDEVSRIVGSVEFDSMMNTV
Summary of the method: (§1)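 Biolayer interferometry with recombinant human STAT1, STAT2, STAT3, STAT4, STAT5A, STAT5B or STAT6 proteins containing their SH2 domain. Compound run in 2× serial dilutions from 200 nM. Kd taken from steady-state fitting of equilibrium responses against concentration using a 1:1 binding model.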

[2] = molecular target: T2, Signal transducer and activator of transcription 4 (Homo sapiens, UniProt Q14765); experiment: Binding affinity to human recombinant STAT4 assessed as dissociation constant incubated for 15 mins by biolayer interferometry; summary of the method: as §1
T2 sequence (Q14765 whole entry): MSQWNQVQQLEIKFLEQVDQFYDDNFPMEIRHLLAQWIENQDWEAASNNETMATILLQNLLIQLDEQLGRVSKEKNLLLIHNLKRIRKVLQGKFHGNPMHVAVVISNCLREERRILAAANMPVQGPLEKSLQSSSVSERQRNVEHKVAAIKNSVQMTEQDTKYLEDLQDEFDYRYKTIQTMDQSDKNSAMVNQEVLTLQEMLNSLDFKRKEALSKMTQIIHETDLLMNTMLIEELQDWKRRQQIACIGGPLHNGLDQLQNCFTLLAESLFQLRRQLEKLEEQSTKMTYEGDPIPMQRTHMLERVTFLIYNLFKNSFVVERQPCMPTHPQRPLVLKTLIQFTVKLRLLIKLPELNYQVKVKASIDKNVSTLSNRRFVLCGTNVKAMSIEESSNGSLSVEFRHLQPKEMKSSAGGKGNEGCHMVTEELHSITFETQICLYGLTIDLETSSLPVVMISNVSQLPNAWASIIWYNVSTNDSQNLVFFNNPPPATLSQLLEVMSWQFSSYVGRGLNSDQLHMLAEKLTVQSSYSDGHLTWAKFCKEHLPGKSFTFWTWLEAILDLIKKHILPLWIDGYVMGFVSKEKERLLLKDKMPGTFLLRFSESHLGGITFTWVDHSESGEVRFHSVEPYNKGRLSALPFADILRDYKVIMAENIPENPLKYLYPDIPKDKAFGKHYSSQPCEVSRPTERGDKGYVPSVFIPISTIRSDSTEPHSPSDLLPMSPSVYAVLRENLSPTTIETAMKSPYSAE

[3] = molecular target: T3, Signal transducer and activator of transcription 6 (Homo sapiens, UniProt P42226); experiment: Binding affinity to human recombinant STAT6 assessed as dissociation constant incubated for 15 mins by biolayer interferometry; summary of the method: as §1
T3 sequence (P42226 whole entry): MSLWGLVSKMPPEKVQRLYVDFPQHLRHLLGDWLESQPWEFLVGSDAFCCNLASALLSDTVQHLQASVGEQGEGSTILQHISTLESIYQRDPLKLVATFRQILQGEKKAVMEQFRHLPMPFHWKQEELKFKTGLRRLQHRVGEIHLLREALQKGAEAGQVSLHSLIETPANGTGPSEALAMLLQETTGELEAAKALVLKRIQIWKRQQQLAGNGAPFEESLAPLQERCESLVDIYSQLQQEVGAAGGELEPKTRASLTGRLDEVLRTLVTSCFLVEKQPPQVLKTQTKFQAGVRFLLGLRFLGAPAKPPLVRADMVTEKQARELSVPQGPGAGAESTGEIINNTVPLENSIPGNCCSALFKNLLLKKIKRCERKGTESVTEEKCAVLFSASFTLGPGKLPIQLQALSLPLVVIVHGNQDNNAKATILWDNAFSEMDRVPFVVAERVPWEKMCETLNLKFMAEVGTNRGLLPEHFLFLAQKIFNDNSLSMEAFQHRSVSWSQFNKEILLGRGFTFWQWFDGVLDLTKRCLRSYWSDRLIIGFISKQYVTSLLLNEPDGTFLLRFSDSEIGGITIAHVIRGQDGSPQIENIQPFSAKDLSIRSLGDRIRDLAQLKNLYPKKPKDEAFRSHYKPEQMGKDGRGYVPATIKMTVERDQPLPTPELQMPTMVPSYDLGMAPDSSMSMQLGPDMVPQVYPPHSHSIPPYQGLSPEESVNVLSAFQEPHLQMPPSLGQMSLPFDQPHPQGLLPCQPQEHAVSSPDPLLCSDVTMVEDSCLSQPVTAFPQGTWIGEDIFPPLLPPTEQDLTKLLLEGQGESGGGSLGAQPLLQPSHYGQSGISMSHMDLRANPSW

Measured: Kd

NC(=O)CC[C@H](NC(=O)[C@@H]1CC[C@@H]2CCN(C(=O)CCCCCC#Cc3cccc4c3CN(C3CCC(=O)NC3=O)C4=O)C[C@H](NC(=O)c3cc4cc(C(=O)P(=O)(O)O)ccc4[nH]3)C(=O)N21)C(=O)NC(c1ccccc1)c1ccccc1 (stereo partly drawn)
> 10 nM: all assays above
